Data reported in ChEMBL document CHEMBL5303300, “EUbOPEN Chemogenomics Library - Multiplex” (2023).
“And” between values parts separate entries of the source, which are not always exact repeats. Equal values may be shown once.

Test system: Fibroblast
Assay: Multiplex assay against human fibroblast
Assay type: toxicity, cell-based
Details: number of replicates 2
Method in brief: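 Live cells were stained at seeding with Hoechst33342, BioTracker Green Microtubule Cytoskeleton Dye, MitoTracker Red and Annexin V Alexa Fluor 680. Following compound addition, they were imaged on a CQ1 microscope at 37°C and 5% CO2 and gated by CellPathfinder machine learning into Hoechst high-intensity objects or normal cells, with normal cells split into healthy, pyknosed or fragmented nuclei and pyknosed cells into mitotic or apoptotic. Tubulin, mitochondrial-mass and membrane-permeability phenotypes are per cents of healthy-nucleus cells.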

[1] = 12 h, 1 µM, compound concentration 1 uM
[2] = 12 h, 10 µM, compound concentration 10 uM
[3] = 24 h, 1 µM, compound concentration 1 uM
[4] = 24 h, 10 µM, compound concentration 10 uM
[5] = 48 h, 1 µM, compound concentration 1 uM
[6] = 48 h, 10 µM, compound concentration 10 uM

## CCc1cnn2c(NCc3ccc[n+]([O-])c3)cc(N3CCCCC3CCO)nc12 (configuration not stated)
[1]
  Population Apoptotic (%): 35% and 55%
  Population Fragmented Nuclei (%): 7% and 13%
  Population Healthy Nuclei (%): 73% and 62%
  Population Hoechst High Intensity Objects (%): 0%
  Population Membrane Permeable-Phenotype (%): 3% and 4%
  Population Mitochondria Different-Phenotype (%): 1% and 0%
  Population Mitotic Cells (%): 65% and 44%
  Population Normal (%): 100%
  Population Pyknosed Nuclei (%): 19% and 23%
  Population Tubulin-Different-Phenotype (%): 13% and 9%
  Total Cell Count: 209 and 219
[2]
  Population Apoptotic (%): 42% and 55%
  Population Fragmented Nuclei (%): 6% and 7%
  Population Healthy Nuclei (%): 75%
  Population Hoechst High Intensity Objects (%): 0%
  Population Membrane Permeable-Phenotype (%): 5% and 7%
  Population Mitochondria Different-Phenotype (%): 2% and 3%
  Population Mitotic Cells (%): 57% and 44%
  Population Normal (%): 99% and 100%
  Population Pyknosed Nuclei (%): 17% and 16%
  Population Tubulin-Different-Phenotype (%): 31% and 26%
  Total Cell Count: 191 and 174
[3]
  Population Apoptotic (%): 59% and 63%
  Population Fragmented Nuclei (%): 9% and 13%
  Population Healthy Nuclei (%): 68% and 67%
  Population Hoechst High Intensity Objects (%): 0%
  Population Membrane Permeable-Phenotype (%): 7% and 3%
  Population Mitochondria Different-Phenotype (%): 2% and 0%
  Population Mitotic Cells (%): 40% and 36%
  Population Normal (%): 100%
  Population Pyknosed Nuclei (%): 22% and 19%
  Population Tubulin-Different-Phenotype (%): 18% and 10%
  Total Cell Count: 188 and 213
[4]
  Population Apoptotic (%): 68% and 52%
  Population Fragmented Nuclei (%): 8% and 9%
  Population Healthy Nuclei (%): 77% and 75%
  Population Hoechst High Intensity Objects (%): 0%
  Population Membrane Permeable-Phenotype (%): 10% and 4%
  Population Mitochondria Different-Phenotype (%): 2% and 6%
  Population Mitotic Cells (%): 32% and 48%
  Population Normal (%): 100%
  Population Pyknosed Nuclei (%): 13% and 15%
  Population Tubulin-Different-Phenotype (%): 43% and 38%
  Total Cell Count: 181 and 162
[5]
  Population Apoptotic (%): 65% and 64%
  Population Fragmented Nuclei (%): 9% and 12%
  Population Healthy Nuclei (%): 55% and 61%
  Population Hoechst High Intensity Objects (%): 0%
  Population Membrane Permeable-Phenotype (%): 8% and 9%
  Population Mitochondria Different-Phenotype (%): 0% and 3%
  Population Mitotic Cells (%): 34% and 35%
  Population Normal (%): 100% and 99%
  Population Pyknosed Nuclei (%): 35% and 26%
  Population Tubulin-Different-Phenotype (%): 15% and 17%
  Total Cell Count: 188 and 216
[6]
  Population Apoptotic (%): 73% and 63%
  Population Fragmented Nuclei (%): 11% and 6%
  Population Healthy Nuclei (%): 63%
  Population Hoechst High Intensity Objects (%): 0%
  Population Membrane Permeable-Phenotype (%): 14% and 20%
  Population Mitochondria Different-Phenotype (%): 1% and 4%
  Population Mitotic Cells (%): 26% and 36%
  Population Normal (%): 100% and 99%
  Population Pyknosed Nuclei (%): 25% and 29%
  Population Tubulin-Different-Phenotype (%): 43% and 41%
  Total Cell Count: 179 and 149

## CS(=O)(=O)c1ccc(NC(=O)c2cccc(COc3ccc(Br)cc3CNCCO)c2)c(Cl)c1.O=CO
[1]
  Population Apoptotic (%): 47% and 51%
  Population Fragmented Nuclei (%): 11%
  Population Healthy Nuclei (%): 64% and 70%
  Total Cell Count: 184 and 209
[2]
  Population Apoptotic (%): 56%
  Population Fragmented Nuclei (%): 22% and 14%
  Population Healthy Nuclei (%): 58% and 59%
  Total Cell Count: 327 and 259
[3]
  Population Apoptotic (%): 61% and 71%
  Population Fragmented Nuclei (%): 11%
  Population Healthy Nuclei (%): 60% and 68%
  Population Pyknosed Nuclei (%): 19%
  Total Cell Count: 187 and 198
[4]
  Population Apoptotic (%): 57% and 85%
  Population Fragmented Nuclei (%): 15% and 18%
  Population Healthy Nuclei (%): 65% and 64%
  Total Cell Count: 227 and 235
[5]
  Population Apoptotic (%): 76% and 80%
  Population Fragmented Nuclei (%): 16% and 17%
  Population Healthy Nuclei (%): 64% and 70%
  Population Pyknosed Nuclei (%): 19%
  Total Cell Count: 178 and 216
[6]
  Population Apoptotic (%): 85% and 87%
  Population Fragmented Nuclei (%): 16% and 13%
  Population Healthy Nuclei (%): 70% and 72%
  Population Pyknosed Nuclei (%): 14%
  Total Cell Count: 211 and 226

## CS(=O)(=O)c1ccc(C(=O)Nc2cccc(COc3ccc(Br)cc3CN[C@H]3CCC[C@@H]3O)c2)c(Cl)c1.O=CO
[1]
  Population Apoptotic (%): 24% and 46%
  Population Healthy Nuclei (%): 71% and 64%
  Population Hoechst High Intensity Objects (%): 0%
  Population Mitotic Cells (%): 75% and 53%
  Population Normal (%): 99% and 100%
  Population Pyknosed Nuclei (%): 20%
  Total Cell Count: 223 and 167
[2]
  Population Apoptotic (%): 52% and 50%
  Population Healthy Nuclei (%): 43% and 57%
  Population Hoechst High Intensity Objects (%): 1% and 0%
  Population Mitotic Cells (%): 47% and 50%
  Population Normal (%): 98% and 99%
  Population Pyknosed Nuclei (%): 42%
  Total Cell Count: 187 and 221
[3]
  Population Apoptotic (%): 44% and 73%
  Population Healthy Nuclei (%): 68% and 59%
  Population Hoechst High Intensity Objects (%): 0%
  Population Normal (%): 100%
  Total Cell Count: 219 and 171
[4]
  Population Apoptotic (%): 62% and 72%
  Population Healthy Nuclei (%): 58% and 51%
  Population Hoechst High Intensity Objects (%): 0%
  Population Mitotic Cells (%): 37% and 27%
  Population Normal (%): 99% and 97%
  Population Pyknosed Nuclei (%): 32%
  Total Cell Count: 202 and 182
[5]
  Population Apoptotic (%): 75% and 70%
  Population Healthy Nuclei (%): 70% and 68%
  Population Hoechst High Intensity Objects (%): 0%
  Population Mitotic Cells (%): 24% and 29%
  Population Normal (%): 99% and 100%
  Population Pyknosed Nuclei (%): 20%
  Total Cell Count: 218 and 154
[6]
  Population Apoptotic (%): 87% and 86%
  Population Healthy Nuclei (%): 71% and 55%
  Population Hoechst High Intensity Objects (%): 0% and 1%
  Population Normal (%): 99% and 98%
  Population Pyknosed Nuclei (%): 20%
  Total Cell Count: 197 and 190
